Reference: ChEMBL document CHEMBL4811219 (Eur J Med Chem, 2021)

Assays:
Assay type in all cases: ADME, organism-based
Settings in all cases: in vivo
[1] = Observed AUC (0-7 hrs) in CD-1 mouse at 10 mg/kg, ip by LC-MS/MS analysis; design: time < 7 hr, route intraperitoneal, dose 10 mg/kg
[2] = Cmax in CD-1 mouse at 10 mg/kg, ip upto 7 hrs by LC-MS/MS analysis; design: route intraperitoneal, dose 10 mg/kg, time <=7
How it was run: (§1)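 Female CD-1 mice, single dose of 10 mg/kg i.p. or 20 mg/kg p.o., in 20% DMSO/50% PEG-400/30% PBS. Blood was sampled at 0.5, 2, 4 and 7 h and plasma assayed by LC-MS/MS (ESI positive MRM). Parameters are noncompartmental, mean of N=3.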

[3] = Cmax in CD-1 mouse at 20 mg/kg, po upto 7 hrs by LC-MS/MS analysis; design: route oral, dose 20 mg/kg, time <=7; how it was run: as §1
[4] = Observed AUC (0-7 hrs) in CD-1 mouse at 20 mg/kg, po by LC-MS/MS analysis; design: time < 7 hr, route oral, dose 20 mg/kg

Row | AUC [1] | Cmax [2] | Cmax [3] | AUC [4] | SMILES
1 | 0.7 µM·h | 0.3 µM |  |  | C[C@@H](Sc1nc2c(cnn2C)c(=O)n1-c1ccccc1)c1ccccc1
2 |  | 3.3 µM | 3.9 µM |  | CC(Sc1nc2nn(C3COC3)cc2c(=O)n1-c1ccccc1)c1ccccn1 (stereo not drawn)
3 | 4.9 µM·h | 2.3 µM | 0.8 µM | 3.9 µM·h | CC(Sc1nc2c(cnn2C)c(=O)n1-c1ccccc1)c1ccccc1 (stereo not drawn)
4 | 19.5 µM·h | 7.9 µM |  |  | CC(Sc1nc2nn(C3COC3)cc2c(=O)n1-c1ccccc1)c1ccccc1 (stereo not drawn)
5 | 23 µM·h | 7 µM | 7 µM | 23.3 µM·h | CC(Sc1nc2nn(C3(C)COC3)cc2c(=O)n1-c1ccccc1)c1ccccc1 (stereo not drawn)
6 | 7.9 µM·h | 3.9 µM | 7.3 µM | 17.4 µM·h | CC(Sc1nc2c(cnn2C)c(=O)n1-c1ccccc1)c1ccccn1 (stereo not drawn)
